According to ChEMBL document CHEMBL2010769, “Synthesis and antiviral activity of 6-deoxycyclopropavir, a new prodrug of cyclopropavir” (Bioorg Med Chem, 2012):
Calls of active or inactive are those of the source. The calls are words filed in the database; no cut-off is given here.

Columns and labels:
Vaccinia virus = assay: Antiviral activity against Vaccinia virus infected in HFF assessed as reduction in virus induced cytopathic effect at 100 uM; format: functional, organism-based; details: Orthopoxvirus vaccinia
Cowpox virus = assay: Antiviral activity against Cowpox virus infected in HFF assessed as reduction in virus induced cytopathic effect at 100 uM; format: functional, organism-based
Human gammaherpesvirus 4 = assay: Antiviral activity against Epstein-Barr virus infected in Akata cells by DNA hybridization assay; format: functional, organism-based; details: human gammaherpesvirus 4, Akata
Mus musculus [1] = assay: Toxicity in BALB/c mouse assessed as body weight loss at 50 mg/kg, po qd for 5 days relative to control; format: organism-based; parameters: dose 50 mg/kg, route oral; details: in vivo, 120 h
How it was run: (§1)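 Uninfected female BALB/c mice, 3 weeks old, in groups of 5. Compound suspended in 0.4% carboxymethylcellulose and given orally in 0.2 mL once daily for 5 days at 50, 16.7 or 5.6 mg/kg. Mean group body weight tracked over days 1–5 plus day 6 recovery. Clinical signs (ruffled coat, behaviour) were observed. Comparison was with vehicle-treated or untreated mice.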

Mus musculus [2] = assay: Toxicity in BALB/c mouse assessed as body weight loss at 5.6 mg/kg, po qd for 5 days relative to control; format: organism-based; parameters: dose 5.6 mg/kg, route oral; details: in vivo, 120 h; how it was run: as §1
Mus musculus [3] = assay: Toxicity in BALB/c mouse assessed as ruffled coat appearance at 16.7 mg/kg, po qd for 5 days relative to control; format: organism-based; parameters: dose 16.7 mg/kg, route oral; details: in vivo, 120 h; how it was run: as §1
Mus musculus [4] = assay: Toxicity in BALB/c mouse assessed as changes in behavior at 50 mg/kg, po qd for 5 days relative to control; format: organism-based; parameters: dose 50 mg/kg, route oral; details: in vivo, 120 h; how it was run: as §1
Murid betaherpesvirus 1 [5] = assay: Antiviral activity against MCMV infected in BALB/c mouse assessed as decrease in virus-induced mortality at 16.7 mg/kg, po qd for 5 days administered 48 hrs after viral infection (reference value: 100%); format: functional; parameters: scale not given: the % may be the effect or the level left
How it was run: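 Female BALB/c mice (3 weeks, 15/group) were inoculated ip with MCMV Smith at about LD90. Oral dosing of 0.2 mL in 0.4% CMC ran once daily for 5 days, starting 24 or 48 h post-inoculation. Mice were observed daily for 21 days. Mortality was compared with CMC placebo by Fisher's exact test.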

Murid betaherpesvirus 1 [6] = assay: Antiviral activity against MCMV infected in BALB/c mouse assessed as decrease in virus-induced mean day of death at 5.6 mg/kg, po qd for 5 days administered 24 hrs after viral infection (reference value: 4.9 +/- 0.7 days); format: functional
Murid betaherpesvirus 1 [7] = assay: Antiviral activity against MCMV infected in BALB/c mouse assessed as decrease in virus-induced mean day of death at 50 mg/kg, po qd for 5 days administered 48 hrs after viral infection (reference value: 5.1 +/- 0.9 days); format: functional
Human betaherpesvirus 5 [8] = assay: Antiviral activity against HCMV Toledo infected in human thymus/liver tissue xenografted in SCID mouse assessed as mean log10 genome equivalents/animal at 12.5 mg/kg, po qd for 14 days by RT-PCR analysis (reference value: 3.50 +/- 0.878); format: functional, strain Toledo
Human betaherpesvirus 5 [9] = assay: Antiviral activity against HCMV Toledo infected in human thymus/liver tissue xenografted in SCID mouse assessed as decrease in viral infection at 12.5 mg/kg, po qd for 28 days measured on day 35 by RT-PCR analysis (reference value: 67%); format: functional, strain Toledo; parameters: scale not given: the % may be the effect or the level left
Human betaherpesvirus 5 [10] = assay: Antiviral activity against HCMV Toledo infected in human thymus/liver tissue xenografted in SCID mouse assessed as decrease in viral infection at 6.25 mg/kg, po qd for 14 days by RT-PCR analysis (reference value: 92%); format: functional, strain Toledo; parameters: scale not given: the % may be the effect or the level left
Human betaherpesvirus 5 [11] = assay: Antiviral activity against HCMV Toledo infected in human thymus/liver tissue xenografted in SCID mouse assessed as decrease in viral infection at 6.25 mg/kg, po qd for 21 days by RT-PCR analysis (reference value: 92%); format: functional, strain Toledo; parameters: scale not given: the % may be the effect or the level left
Human betaherpesvirus 5 [12] = assay: Antiviral activity against HCMV Toledo infected in human thymus/liver tissue xenografted in SCID mouse assessed as decrease in viral infection at 6.25 mg/kg, po qd for 28 days by RT-PCR analysis (reference value: 92%); format: functional, strain Toledo; parameters: scale not given: the % may be the effect or the level left
Human betaherpesvirus 5 [13] = assay: Antiviral activity against HCMV Toledo infected in human thymus/liver tissue xenografted in SCID mouse assessed as decrease in viral infection at 6.25 mg/kg, po qd for 28 days measured on day 35 by RT-PCR analysis (reference value: 67%); format: functional, strain Toledo; parameters: scale not given: the % may be the effect or the level left
Human alphaherpesvirus 1 = assay: Antiviral activity against HSV1 infected in HFF assessed as reduction in virus induced cytopathic effect; format: functional, organism-based

Nc1ncc2ncn(/C=C3/CC3(CO)CO)c2n1
Activity (Vaccinia virus): inactive | Activity (Cowpox virus): inactive | EC50 (Human gammaherpesvirus 4): 27 µM | Activity (Mus musculus [1]): 17% | Activity (Mus musculus [2]): Non-toxic | Activity (Mus musculus [3]): Non-toxic | Activity (Mus musculus [4]): Non-toxic | Activity (Murid betaherpesvirus 1 [5]): 7% | Activity (Murid betaherpesvirus 1 [6]): 6 days | Activity (Murid betaherpesvirus 1 [7]): 11.9 days | Activity (Human betaherpesvirus 5 [8]): 3.03 | Activity (Human betaherpesvirus 5 [9]): 83% | Activity (Human betaherpesvirus 5 [10]): 92% | Activity (Human betaherpesvirus 5 [11]): 92% | Activity (Human betaherpesvirus 5 [12]): 58% | Activity (Human betaherpesvirus 5 [13]): 100% | EC50 (Human alphaherpesvirus 1): > 300 µM
